Data taken from article PMC3771329 (Journal of the American Chemical Society, 2013).

Key:
furin = furin (Homo sapiens, UniProt P09958); assay: Fluorescence spectrometry of probes incubated with and without furin; type: biochemical; settings: 2 μM probe, furin (100 pmol·U−1) buffer (100 mM HEPES, 1 mM CaCl2, pH 7.5) with 1 mM TCEP, 3 h, 37 °C; n=3
[1] = system: MDA-MB-231 (furin-overexpressing) subcutaneous tumors; assay: Furin-like activity photoacoustic imaging in mice, MDA-MB-231 tumors; type: in vivo; settings: 25 nmol by tail vein; imaged every 15 min up to 60 min; n=4
Procedure, shortened: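 Female nude (Nu/Nu) mice carried subcutaneous upper-thigh xenografts from 10 million MDA-MB-231 or LoVo cells, grown 3–4 weeks. Mice were under 2% isoflurane in oxygen with a tail-vein catheter. Tumors got an 11-min pre-scan at 740 nm. Test compound (25 nmol, diluted from DMSO stock into 150 μL sterile PBS) was given i.v. PA scans ran every 15 min for 1 h: 120 views, 100 pulses/view, 250 μm voxels, 3D back-projection reconstruction. Signal normalized to t=0; n=4/group, SD; two-sided paired t test.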

[2] = type: physicochemical; settings: after incubation with furin, buffer pH 7.5 with TCEP, 37 °C, 3 h

Chain of furin (P09958 108-595 limits assumed): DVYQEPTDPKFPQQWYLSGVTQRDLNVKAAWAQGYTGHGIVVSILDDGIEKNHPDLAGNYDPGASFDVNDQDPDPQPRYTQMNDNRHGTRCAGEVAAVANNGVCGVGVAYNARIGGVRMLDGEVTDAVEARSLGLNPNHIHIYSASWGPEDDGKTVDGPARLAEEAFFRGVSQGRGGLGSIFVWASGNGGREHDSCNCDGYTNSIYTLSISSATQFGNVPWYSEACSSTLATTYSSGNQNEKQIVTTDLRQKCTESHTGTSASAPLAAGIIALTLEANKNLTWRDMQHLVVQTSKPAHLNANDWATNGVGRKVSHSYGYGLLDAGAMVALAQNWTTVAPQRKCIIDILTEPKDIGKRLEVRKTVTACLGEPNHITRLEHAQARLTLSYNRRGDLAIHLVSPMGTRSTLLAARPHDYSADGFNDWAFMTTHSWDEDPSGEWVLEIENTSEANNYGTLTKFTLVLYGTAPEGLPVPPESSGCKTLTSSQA

Row | Substance | drop in fluorescence, incubated with furin relative to no furin added (furin) | PA signal in MDA-MB-231 tumors after probe injection [1] | precipitation / water solubility of the oligomers formed with furin [2]
1 | Ac-RRRVC(SEt)K(Atto740)-CABT [ESOR-PA02] | no significant decrease | very low levels of PA signal | 
2 | Ac-RVRRC(SEt)K(Atto740)-CABT [ESOR-PA01] | 6 fold |  | no precipitate was formed
